The source of these data is PubChem BioAssay AID624306 (The Scripps Research Institute Molecular Screening Center, 2012).

The target in the assay is Insulin-degrading enzyme (Homo sapiens) (UniProt P14735). In words: dilution reversibility, CF mutant IDE inhibitors – biochemical, cysteine-free mutant, FRET1 fluorogenic peptide, mechanism study for IDE inhibitor project, late-stage follow-up (AID 624306). The note with it: recombinant cysteine-free IDE, FRET1 fluorescence. Put shortly:
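System: Mutant insulin-degrading enzyme (IDE) | Input: Mutant IDE at 1 nM in the well | Also added: Substrate 1 µM | Dosing: Top compound dose 100 µM | Times: Kinetic reads every 2 min over 2 h, room temperature | Technique: Fluorescence at 335/385 nm | Controls: Vehicle (high) and no-enzyme (low) wells | Replication: Triplicate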

The structures appear in SMILES notation. Activity calls are given as the source filed them.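 The calls were made as follows: active = inhibition of insulin-degrading enzyme persists after dilution, judged irreversible; inactive = inhibition lost or reduced after dilution, judged reversible.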

Sequence of Insulin-degrading enzyme (Homo sapiens) (P14735 whole entry, looked up): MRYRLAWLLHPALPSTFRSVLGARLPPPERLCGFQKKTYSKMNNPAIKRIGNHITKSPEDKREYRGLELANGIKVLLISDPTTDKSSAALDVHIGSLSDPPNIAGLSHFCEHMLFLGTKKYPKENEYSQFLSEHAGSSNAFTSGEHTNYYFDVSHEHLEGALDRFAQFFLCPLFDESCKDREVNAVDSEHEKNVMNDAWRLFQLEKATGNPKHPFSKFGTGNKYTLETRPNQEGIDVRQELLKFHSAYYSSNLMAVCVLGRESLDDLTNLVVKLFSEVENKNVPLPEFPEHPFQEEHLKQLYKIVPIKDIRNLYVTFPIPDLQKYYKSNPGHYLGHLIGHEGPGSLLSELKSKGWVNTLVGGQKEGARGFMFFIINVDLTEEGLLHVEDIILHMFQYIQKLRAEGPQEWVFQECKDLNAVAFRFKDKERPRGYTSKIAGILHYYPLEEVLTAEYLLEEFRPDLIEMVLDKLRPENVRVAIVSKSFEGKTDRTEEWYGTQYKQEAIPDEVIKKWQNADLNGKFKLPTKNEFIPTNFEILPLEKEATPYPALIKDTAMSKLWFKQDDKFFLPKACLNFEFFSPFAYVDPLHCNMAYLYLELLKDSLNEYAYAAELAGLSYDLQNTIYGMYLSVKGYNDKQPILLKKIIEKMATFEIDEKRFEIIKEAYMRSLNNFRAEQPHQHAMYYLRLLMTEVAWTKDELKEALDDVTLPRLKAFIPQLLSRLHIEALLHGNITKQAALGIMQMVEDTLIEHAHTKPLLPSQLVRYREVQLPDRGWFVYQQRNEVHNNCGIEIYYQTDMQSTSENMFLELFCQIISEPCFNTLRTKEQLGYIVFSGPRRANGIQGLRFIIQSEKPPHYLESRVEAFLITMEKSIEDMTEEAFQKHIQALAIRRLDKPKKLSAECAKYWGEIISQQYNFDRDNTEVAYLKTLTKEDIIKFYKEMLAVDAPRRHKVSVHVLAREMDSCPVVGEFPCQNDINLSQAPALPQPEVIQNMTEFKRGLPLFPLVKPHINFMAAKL

Consider `O=C(O)c1ccccc1NS(=O)(=O)c1cccc(-n2sc3ccccc3c2=O)c1`, for which the outcome was active.

`Cc1cccc(-c2nnc(SCc3nc4ccccc4[nH]3)n2Cc2ccco2)c1`: the result was inactive.

Consider `Clc1cccc(-c2nnc(SCc3nc4ccccc4[nH]3)n2Cc2ccco2)c1`, for which the outcome was inactive.

As to `O=c1c2ccccc2sn1-c1cc(S(=O)(=O)N2CCOCC2)ccc1N1CCOCC1`, the result was active.

Regarding `COc1ccc(C(=O)N2CCN(C(=O)C3COc4ccccc4O3)CC2)cc1OC` (stereo not given), the result was inactive.

Regarding `Cc1c(CCC(=O)NCCCn2ccnc2)c(=O)oc2cc3oc4c(c3cc12)CCCC4`, the result was inactive.

As for `COc1cc(/C=C2\SC(=S)N(NC(C)=O)C2=O)ccc1OC(=O)c1ccco1`, the outcome was inactive.

As to `O=C(Nc1cccc(C(F)(F)F)c1)c1csc(-c2ccncc2)n1`, the result was inactive.

On to `Cn1c(=O)c(C(=O)CN2CCCc3ccccc32)c(N)n(Cc2ccccc2)c1=O`, for which the outcome was inactive.

As to `COc1cccc(-c2nnc(SCc3nc4ccccc4[nH]3)n2Cc2ccco2)c1`, the outcome was inactive.
